Assay outcomes (PubChem BioAssay)
TPT1 inh: inhibitors of Candida albicans tRNA 2'-phosphotransferase TPT1; actives 0.81% (n = 300,000); AID 1962; recombinant caTPT1, FP RNA substrate dephosphorylation; inhibition, % at 5 µM;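 active = inhibition above the mean of all tested compounds plus 3 SD, set per screening campaign, cut at about 24% in these data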
SENP1 inh: inhibitors of human SENP1 SUMO protease catalytic domain | recombinant SENP1 catalytic domain, CyPet-SUMO1-YPet FRET cleavage | AID 624204 | actives 0.21% (n = 360,000) | Q9P0U3 | inhibition, % at 10 µM;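 active = inhibition at least 30% at 10 µM, raw YFP signal under a set limit, fluorescence ratio 0.5 to 1.5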
Target sequence (Q9P0U3 419-644 limits assumed): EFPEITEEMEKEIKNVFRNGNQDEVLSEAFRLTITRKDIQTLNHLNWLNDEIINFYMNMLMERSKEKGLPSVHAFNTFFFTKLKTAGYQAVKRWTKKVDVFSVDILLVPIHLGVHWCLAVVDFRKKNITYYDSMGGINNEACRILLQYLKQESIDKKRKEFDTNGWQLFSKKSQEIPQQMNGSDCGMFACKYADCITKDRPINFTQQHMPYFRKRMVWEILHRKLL
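Test system: hSENP1 catalytic domain, recombinant; Amount: 20 pM final SENP1 enzyme; Medium: Tris pH 8 buffer plus EDTA, NaCl, BME, BSA, NP40, catalase; Schedule: 50 min enzyme reaction, room temperature, light-protected; Technique: FRET fluorescence in CFP and YFP emission channels; Controls: no-enzyme wells low, DMSO-plus-enzyme wells high control.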
CSN deneddyl inh: CSN deneddylation inhibition | Q92905 | inhibition, % at 12.5 µM | Purified CSN, SCF-Nedd8-OG deneddylation, fluorescence polarization | actives 0.38% (n = 360,000) | AID 651999;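 active = pattern-corrected inhibition above about 35%, with an unprinted fluorescence ratio check between 0.5 and 1.5, limit read from the data, passing the limit was not always enough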
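Assay system: HEK293T-derived human Csn5 enzyme; quantity: 0.24 nM enzyme; medium: Tris/NaCl/DTT buffer, pH 7.5; also added: substrate SCFSkp2-Nedd8OG, 10 nM; doses: 12.5 µM compound; schedule: 90 min reaction at room temperature; signal: FP; read-out: % inhibition of substrate cleavage by Csn5; benchmarks: substrate-only high control, full reaction low control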
Rpn11 inh: Rpn11 (human) deubiquitinase inhibition | O00487 | human 26S proteasome, Ub4-pepOG fluorescence polarization; 20S core pre-blocked with epoxomicin | inhibition, % at 20 µM | actives 0.59% (n = 360,000);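 active = inhibition at 20 µM, scaled to each plate's controls, above about 33%, limit read from the data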
Target sequence (O00487 whole entry, looked up): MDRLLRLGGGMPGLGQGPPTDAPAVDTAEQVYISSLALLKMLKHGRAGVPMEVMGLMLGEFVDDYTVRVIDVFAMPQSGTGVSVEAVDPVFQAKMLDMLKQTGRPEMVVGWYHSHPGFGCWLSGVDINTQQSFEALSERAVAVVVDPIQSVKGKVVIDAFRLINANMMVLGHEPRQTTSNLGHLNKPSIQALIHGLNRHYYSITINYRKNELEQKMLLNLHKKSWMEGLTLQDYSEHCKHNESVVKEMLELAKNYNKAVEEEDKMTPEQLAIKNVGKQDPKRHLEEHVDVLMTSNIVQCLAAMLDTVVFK
HNF4A DNA FP: change in binding of human HNF4 alpha to DNA. P41235. HNF4a-FITC DNA binding, fluorescence polarization, 1 h. activity change, % at 10 µM. actives 0.3% (n = 360,000); in the data active = activity change above about 30%, passing the limit was not always enough
TPT1 inh confirm: TPT1 (C. albicans) inhibition, confirmation; recombinant caTPT1, fluorescence polarization, RNase T1 coupled; actives 74% (n = 2,400); inhibition, % at 5 µM; shares compounds with TPT1 inh;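 active = inhibition above the primary screen limit, the mean inhibition of all tested compounds plus 3 SD, cut at about 25% in these data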
RNase T1 inh: counter-screen for TPT1 inhibitors: inhibitors of Aspergillus oryzae RNase T1. actives 83% (n = 2,400). shares compounds with TPT1 inh. AID 2153. RNase T1 cleavage, fluorescence polarization, 1536-well. inhibition, % at 5 µM;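 active = inhibition above the solvent-only control well mean plus 3 SD, limit set per screening run, cut at about 23% in these data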;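 also: inhibitors block cleavage so intact labeled substrate keeps polarization high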
Target sequence (P00651 whole entry, looked up): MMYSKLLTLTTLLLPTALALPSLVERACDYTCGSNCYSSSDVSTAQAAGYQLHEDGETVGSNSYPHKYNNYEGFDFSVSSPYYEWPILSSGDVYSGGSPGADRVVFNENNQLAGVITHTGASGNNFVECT
Each line names hits and unclear results; the compound was inactive in the other large screens (follow-up assays come after a bar, where shown). Most compounds without a hit are left out; they make up all but 1.6% or so of the library.

Cc1ccc(/C=C2/C(=O)NC(=O)N(Cc3ccc(F)cc3)C2=O)o1	TPT1 inh 34.6 (no result: SENP1 inh, CSN deneddyl inh, Rpn11 inh, HNF4A DNA FP) | TPT1 inh confirm inactive | RNase T1 inh 25.5
CN1/C(=C\C=C2C(=O)NC(=O)NC2=O)C(C)(C)c2ccccc21	TPT1 inh active (not shown: Rpn11 inh) | TPT1 inh confirm 183.7 | RNase T1 inh 167.7
CSc1ncc(/C=C2/C(=O)NC(=O)N(C)C2=O)cn1	none
CCCCCN1C(=O)c2cc(OC)ccc2[C@@]2(C(=O)OCC)Cc3cc(OC)ccc3[C@@H]12	none (no result: TPT1 inh, Rpn11 inh)
O[C@@H]1CCCN2CCc3c([nH]c4ccccc34)[C@H]12	TPT1 inh 30.3 | TPT1 inh confirm inactive | RNase T1 inh 23.1
CCOC(=O)[C@]12Cc3cc(Cl)ccc3[C@H]1N(C1CCCCC1)C(=O)c1cc(OC)ccc12	none (no result: TPT1 inh, Rpn11 inh)
CCOc1cc(/C=C2\C(=O)NC(=O)N(CCc3ccc(F)cc3)C2=O)ccc1O	TPT1 inh 29.6 | TPT1 inh confirm 38.7 | RNase T1 inh inactive
CN1/C(=C\C=C\C2=[N+](C)c3ccc4ccccc4c3C2(C)C)C(C)(C)c2ccccc21	none (no result: SENP1 inh, CSN deneddyl inh, Rpn11 inh, HNF4A DNA FP)
CCN(CC)c1ccc(/C=N/c2sc3c(c2C#N)C2CCN3CC2)c(O)c1	TPT1 inh 161.0 (not shown: Rpn11 inh) | TPT1 inh confirm 145.8 | RNase T1 inh 133.0
CN(C)c1ccc(/C=C2/C(=O)NC(=O)N(CCc3ccc(F)cc3)C2=O)cc1	none
CC1(C)CC2CCC(O)C2C(CCO)N1 (stereo not drawn)	none (no result: TPT1 inh)
COc1ccc(C2SCC(=O)Nc3c2c(C)nn3C2CCOC(C)(C)C2)cc1OC (stereo not drawn)	TPT1 inh 26.8 | TPT1 inh confirm inactive | RNase T1 inh 24.7
CN1/C(=C\C=Nc2ccccc2)C(C)(C)c2ccccc21	none
O=c1[nH]c(O)c(/C=C2/C=CC(c3cc(Cl)ccc3Cl)=N2)c(=O)[nH]1	TPT1 inh 93.5 | TPT1 inh confirm 108.3 | RNase T1 inh 103.4
O=C1NC(=O)N(Cc2ccc(F)cc2)C(=O)/C1=C\c1ccoc1	TPT1 inh 163.4, HNF4A DNA FP 59.7 (not shown: Rpn11 inh) | TPT1 inh confirm 67.2 | RNase T1 inh 80.5
O=C1NC(=O)C(=Cc2ccc(-c3ccc(Cl)cc3)o2)C(=O)N1	none
O=C(O)Cn1cc(/C=C2\C(=O)NC(=O)N(c3ccc(Cl)cc3)C2=O)c2ccccc21	TPT1 inh 39.5 | TPT1 inh confirm 41.9 | RNase T1 inh 52.9
O=C1NC(=O)C(=Cc2ccc(-c3ccc(F)cc3O)o2)C(=O)N1	TPT1 inh 25.1 | TPT1 inh confirm 42.5 | RNase T1 inh 62.9
CSc1ncc(/C=C2/C(=O)NC(=O)N(C3CCCCC3)C2=O)cn1	TPT1 inh 31.5 | TPT1 inh confirm 31.6 | RNase T1 inh 42.7
CCOC(=O)c1c(N)n(CCCOC(=O)c2ccco2)c2nc3ccccc3nc12	none
COc1ccc2[nH]c3c(c2c1)CCN=C3C	TPT1 inh 32.8 | TPT1 inh confirm inactive | RNase T1 inh inactive
C#C[C@]1(O)CC[C@H]2[C@@H]3CCC4=Cc5nc6nc7ccccc7n6cc5C[C@]4(C)[C@H]3CC[C@@]21C	TPT1 inh 32.2 | TPT1 inh confirm 33.4 | RNase T1 inh 43.9
Cc1ccc(OCCn2cccc2/C=C2/C(=O)NC(=O)N(Cc3ccco3)C2=O)cc1	TPT1 inh 25.4 | TPT1 inh confirm 40.5 | RNase T1 inh 27.4
CN1CCN(CCOC2c3ccccc3CSc3ccc(Cl)cc32)CC1 (stereo not drawn)	TPT1 inh 55.4 | TPT1 inh confirm inactive | RNase T1 inh inactive
CN(C)c1ccc(/C=C/[N+](=O)[O-])cc1	TPT1 inh 51.0 | TPT1 inh confirm 72.8 | RNase T1 inh 89.8
CCOP(=S)(OCC)N1CC1	none (no result: TPT1 inh)
CC(C)(C)N1CC(C(=O)c2ccccc2)C1c1ccccc1 (stereo not drawn)	none (no result: TPT1 inh)
C=CCN(CC=C)C(=O)CCN1CC1C (stereo not drawn)	none (no result: TPT1 inh)
O=C(/C=C/c1c[nH]c2ccccc12)c1c(O)n(CCc2ccccc2)c(=O)[nH]c1=O	TPT1 inh 169.0 (not shown: Rpn11 inh) | TPT1 inh confirm 176.8 | RNase T1 inh 161.9
C[C@]12CC[C@@H](O)CC1=CC(=O)C1C2CC[C@]2(C)C(=O)CCC12 (stereo partly drawn)	none (no result: TPT1 inh)
COc1ccc(-c2ccc3c(c2)CN(C(=O)NC2CCCCC2)Cc2cnnn2-3)cc1	none (no result: TPT1 inh)
Cc1ccc(C)c(Cn2c(C(=O)O)c(C=O)c3ccccc32)c1	TPT1 inh 123.5 (not shown: Rpn11 inh) | TPT1 inh confirm 142.6 | RNase T1 inh 137.0
CN(C)c1ccc(/C=C2\C(=O)NC(=O)N(Cc3ccc(F)cc3)C2=O)cc1	TPT1 inh 28.9 | TPT1 inh confirm 47.7 | RNase T1 inh 67.9
Nc1c(C(=O)NCC2CCCO2)c2nc3ccccc3nc2n1Cc1ccco1 (stereo not drawn)	none
O=C1NC(=O)C(=Cc2ccco2)C(=O)N1	none (no result: TPT1 inh)
CN1C(=O)C(=Cc2ccc(Sc3ccccc3)o2)C(=O)N(C)C1=S	TPT1 inh 36.5, Rpn11 inh 43.5 | TPT1 inh confirm inactive | RNase T1 inh 37.5
COc1ccc(CN2C(=O)CC(=O)NC2=O)cc1	TPT1 inh 24.4 | TPT1 inh confirm inactive | RNase T1 inh 24.5
O=C1NC(=S)N(c2ccc(Cl)cc2)C(=O)/C1=C/N1CCN(C(=O)c2ccco2)CC1	TPT1 inh 39.4, CSN deneddyl inh 42.5 (not shown: Rpn11 inh) | TPT1 inh confirm 29.1 | RNase T1 inh 41.1
CC1(C)CCCN1CCC(C(N)=O)(c1ccccc1)c1ccccc1	none (no result: TPT1 inh)
CCCCCn1c(NC(=O)c2ccco2)c(C(=O)OCC)c2nc3ccccc3nc21	TPT1 inh 36.3 | TPT1 inh confirm 31.0 | RNase T1 inh 42.7
Cc1cccc(C)c1-n1nnnc1C(c1cccc2ccccc12)N1CCC(n2c(=O)[nH]c3ccccc32)CC1 (stereo not drawn)	none (no result: TPT1 inh)
CN1CCC(O)(c2cccs2)C(C(=O)c2cccs2)C1 (stereo not drawn)	none
Cc1ccc(/C=C2\C(=O)NC(=O)N(CCc3ccc(F)cc3)C2=O)o1	none
CCN1CCN(C(=O)COc2ccc(S(=O)(=O)NC(C)C)cc2)CC1	none
O=Cc1c(C(=O)O)n(Cc2ccccc2F)c2ccccc12	none
COc1ccc(N2C(=O)CC(=O)NC2=O)cc1	none
O=c1[nH]c(=O)n(CCc2ccc(F)cc2)c(O)c1C=NCCCn1ccnc1	TPT1 inh 38.9 | TPT1 inh confirm 33.3 | RNase T1 inh 44.2
C1CN(P2(N3CC3)=NP(N3CC3)(N3CC3)=NP(N3CC3)(N3CC3)=N2)CCO1 (stereo not drawn)	none (no result: TPT1 inh)
CC1=Nc2ccccc2/C1=C/c1c(O)[nH]c(=O)[nH]c1=O	none
